No end group written: not given here.
Key:
[1] = system: Gemin4; experiment: Co-IP, XLH-36/Gemin4; format: binding; details: endogenous interaction, Fig. 5E
[2] = biological target: T1, Human Gemin4 protein (Homo sapiens, UniProt P57678); experiment: MicroScale thermophoresis; format: binding
T1 sequence (P57678 1-1058): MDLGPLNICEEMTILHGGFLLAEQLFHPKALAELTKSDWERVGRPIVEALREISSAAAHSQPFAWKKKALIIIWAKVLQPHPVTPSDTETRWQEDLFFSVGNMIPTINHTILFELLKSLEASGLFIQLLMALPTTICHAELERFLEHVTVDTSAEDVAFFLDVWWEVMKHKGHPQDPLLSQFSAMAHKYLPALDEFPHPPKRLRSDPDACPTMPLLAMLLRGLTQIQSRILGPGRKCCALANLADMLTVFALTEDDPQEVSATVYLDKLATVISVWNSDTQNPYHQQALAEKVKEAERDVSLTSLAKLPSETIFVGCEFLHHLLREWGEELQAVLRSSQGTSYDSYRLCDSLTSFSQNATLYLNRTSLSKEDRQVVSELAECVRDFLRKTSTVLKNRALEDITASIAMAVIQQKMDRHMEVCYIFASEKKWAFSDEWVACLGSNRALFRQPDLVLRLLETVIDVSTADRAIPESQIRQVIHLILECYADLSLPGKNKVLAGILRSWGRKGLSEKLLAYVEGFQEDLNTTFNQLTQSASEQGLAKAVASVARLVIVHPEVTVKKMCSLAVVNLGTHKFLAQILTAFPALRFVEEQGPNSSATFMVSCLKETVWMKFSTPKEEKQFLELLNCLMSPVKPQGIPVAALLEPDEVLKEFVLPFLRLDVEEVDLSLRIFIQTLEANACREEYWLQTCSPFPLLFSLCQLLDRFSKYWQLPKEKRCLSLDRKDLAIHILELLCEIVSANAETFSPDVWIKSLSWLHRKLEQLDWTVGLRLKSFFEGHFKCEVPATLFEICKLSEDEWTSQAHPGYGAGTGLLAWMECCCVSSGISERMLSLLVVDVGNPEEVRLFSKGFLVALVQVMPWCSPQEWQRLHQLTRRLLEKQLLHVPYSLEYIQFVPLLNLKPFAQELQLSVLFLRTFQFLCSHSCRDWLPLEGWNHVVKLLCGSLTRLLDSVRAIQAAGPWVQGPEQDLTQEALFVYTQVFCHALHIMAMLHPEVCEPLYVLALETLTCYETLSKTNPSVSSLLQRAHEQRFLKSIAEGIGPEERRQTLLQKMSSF
Outline: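 Human Gemin4 expressed in HEK293 cells and labelled with Cy5 through cysteine sulfhydryl groups. Binding of the test peptide to the labelled protein was measured by microscale thermophoresis, and affinity was derived with the instrument's affinity analysis tool.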

[3] = system: Gemin4; experiment: Immunofluorescence co-staining XLH-36/Gemin4; format: cell-based; details: MDA-MB-231 cells, confocal immunofluorescence
Outline: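 Cells fixed 15 min at RT in β-galactosidase staining fixative, permeabilised with Triton X-100 for 15 min, blocked in 5% BSA for 30 min at RT. Primary antibody overnight at 4 °C, then secondary antibodies 2 h at RT in the dark. DAPI counterstain 10 min in the dark; imaged by fluorescence microscopy. PBS washes between steps.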

[4] = system: Gemin4; experiment: yeast two-hybrid assay; format: binding; details: DDO medium SD/Trp-/Leu-, TDO medium SD/Trp-/Leu-/HIS-

MRQGPSTEVPGRAPRPRGPAASRADPSLRPEGGQDP [XLH-36]
interaction with Gemin4 [1]: only Gemin4 was confirmed to interact with XLH-36 | Kd [2]: 4.76 µM | IF interaction with Gemin4 [3]: XLH-36 indeed interacted with Gemin4 | direct interaction with Gemin4 [4]: supported the direct interaction between XLH-36 and Gemin4

— publication PMC12738293 (Oncogene, 2025)
